Results published in ChEMBL document CHEMBL1154674, “Synthesis and evaluation of three 18F-labeled aminophenylbenzothiazoles as amyloid imaging agents” (J Med Chem, 2009).

Tests used:
Assay type in all cases: ADME, organism-based, Macaca mulatta
[1] = Drug level in normal rhesus monkey white matter assessed as standard uptake value at 81.2 MBq, iv after 42.5 mins by microPET; conditions: in vivo
[2] = Drug level in normal rhesus monkey cerebellum assessed as standard uptake value at 81.2 MBq, iv after 65 mins by microPET; conditions: in vivo
Procedure, shortened: (§1)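 One normal rhesus monkey, each tracer given iv via the vena saphena (81.2, 96.3 or 109.4 MBq), with 1 day between tracer injections. Dynamic brain μPET over 180 min used frames of 5 × 60 s, 5 × 120 s, 9 × 300 s and 12 × 600 s. Images were reconstructed by filtered back projection with a RAMP filter. Regional time-activity curves were expressed as SUV.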

[3] = Drug level in normal rhesus monkey parietal cortex assessed as standard uptake value at 81.2 MBq, iv after 105 mins by microPET; conditions: in vivo, 1.75 h
[4] = Drug level in normal rhesus monkey white matter assessed as standard uptake value at 81.2 MBq, iv after 47.5 mins by microPET; conditions: in vivo
[5] = Drug level in normal rhesus monkey white matter assessed as standard uptake value at 81.2 MBq, iv after 17.5 mins by microPET; conditions: in vivo
[6] = Drug level in normal rhesus monkey parietal cortex assessed as standard uptake value at 81.2 MBq, iv after 37.5 mins by microPET; conditions: in vivo, 0.625 h
[7] = Drug level in normal rhesus monkey frontal cortex assessed as standard uptake value at 81.2 MBq, iv after 2.5 mins by microPET; conditions: in vivo
[8] = Drug level in normal rhesus monkey thalamus assessed as standard uptake value at 81.2 MBq, iv after 115 mins by microPET; conditions: in vivo
[9] = Drug level in normal rhesus monkey parietal cortex assessed as standard uptake value at 96.3 MBq, iv after 22.5 mins by microPET; conditions: in vivo, 0.375 h
[10] = Drug level in normal rhesus monkey parietal cortex assessed as standard uptake value at 96.3 MBq, iv after 6 mins by microPET; conditions: in vivo, 0.1 h
[11] = Drug level in normal rhesus monkey white matter assessed as standard uptake value at 96.3 MBq, iv after 75 mins by microPET; conditions: in vivo, 1.25 h
[12] = Drug level in normal rhesus monkey pons assessed as standard uptake value at 96.3 MBq, iv after 22.5 mins by microPET; conditions: in vivo, 0.375 h
[13] = Drug level in normal rhesus monkey thalamus assessed as standard uptake value at 96.3 MBq, iv after 4.5 mins by microPET; conditions: in vivo, 0.075 h
[14] = Drug level in normal rhesus monkey thalamus assessed as standard uptake value at 96.3 MBq, iv after 37.5 mins by microPET; conditions: in vivo, 0.625 h
[15] = Drug level in normal rhesus monkey white matter assessed as standard uptake value at 96.3 MBq, iv after 12 mins by microPET; conditions: in vivo, 0.2 h
[16] = Drug level in normal rhesus monkey frontal cortex assessed as standard uptake value at 96.3 MBq, iv after 8 mins by microPET; conditions: in vivo
[17] = Drug level in normal rhesus monkey white matter assessed as standard uptake value at 109.4 MBq, iv after 1.5 mins by microPET; conditions: in vivo, 0.025 h
[18] = Drug level in normal rhesus monkey frontal cortex assessed as standard uptake value at 109.4 MBq, iv after 47.5 mins by microPET; conditions: in vivo; procedure, shortened: as §1
[19] = Drug level in normal rhesus monkey thalamus assessed as standard uptake value at 109.4 MBq, iv after 87 mins by microPET; conditions: in vivo, 1.45 h
[20] = Drug level in normal rhesus monkey cerebellum assessed as standard uptake value at 109.4 MBq, iv after 93 mins by microPET; conditions: in vivo, 1.55 h
[21] = Drug level in normal rhesus monkey cerebellum assessed as standard uptake value at 109.4 MBq, iv after 129 mins by microPET; conditions: in vivo, 2.15 h
[22] = Drug level in normal rhesus monkey parietal cortex assessed as standard uptake value at 109.4 MBq, iv after 63 mins by microPET; conditions: in vivo, 1.05 h
[23] = Drug level in normal rhesus monkey white matter assessed as standard uptake value at 109.4 MBq, iv after 75 mins by microPET; conditions: in vivo, 1.25 h
[24] = Drug level in normal rhesus monkey pons assessed as standard uptake value at 109.4 MBq, iv after 0.375 mins by microPET; conditions: in vivo, 22 s
[25] = Drug level in normal rhesus monkey pons assessed as standard uptake value at 109.4 MBq, iv after 117 mins by microPET; conditions: in vivo, 1.95 h
[26] = Drug level in normal rhesus monkey cerebellum assessed as standard uptake value at 109.4 MBq, iv after 4.5 mins by microPET; conditions: in vivo, 0.075 h
Procedure, shortened: (§2)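 Single normal rhesus monkey; each tracer given iv via the vena saphena, with 1 day between tracer injections. Dynamic μPET ran 180 min (5×60 s, 5×120 s, 9×300 s, 12×600 s). Images were reconstructed by filtered back projection with a RAMP filter. Regional time-activity curves were expressed as SUV.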

[27] = Drug level in normal rhesus monkey pons assessed as standard uptake value at 109.4 MBq, iv after 87 mins by microPET; conditions: in vivo, 1.45 h
[28] = Drug level in normal rhesus monkey parietal cortex assessed as standard uptake value at 109.4 MBq, iv after 52.5 mins by microPET; conditions: in vivo, 0.875 h
[29] = Drug level in normal rhesus monkey cerebellum assessed as standard uptake value at 109.4 MBq, iv after 27.5 mins by microPET; conditions: in vivo; procedure, shortened: as §2
[30] = Drug level in normal rhesus monkey white matter assessed as standard uptake value at 152.9 MBq, iv after 3.5 mins by microPET; conditions: in vivo
[31] = Drug level in normal rhesus monkey cerebellum assessed as standard uptake value at 152.9 MBq, iv after 0.5 mins by microPET; conditions: in vivo
Procedure, shortened: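 One normal rhesus monkey received each tracer via the vena saphena, with 1 day between injections. Dynamic μPET ran 180 min for 18F tracers (5×60 s, 5×120 s, 9×300 s, 12×600 s) and 90 min for the 11C tracer (5×60 s, 5×120 s, 9×300 s, 3×600 s). Filtered back-projection reconstruction (RAMP filter) was used. Time-activity curves were drawn to give regional SUV.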

[32] = Drug level in normal rhesus monkey pons assessed as standard uptake value at 152.9 MBq, iv after 6 mins by microPET; conditions: in vivo, 0.1 h
[33] = Drug level in normal rhesus monkey cerebellum assessed as standard uptake value at 152.9 MBq, iv after 32.5 mins by microPET; conditions: in vivo
Procedure, shortened: (§3)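 Single normal rhesus monkey; tracer given iv via the vena saphena, 1 day apart from the other tracer injections. Dynamic μPET ran 90 min (5×60 s, 5×120 s, 9×300 s, 3×600 s). Images were reconstructed by filtered back projection with a RAMP filter. Regional time-activity curves were expressed as SUV.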

[34] = Drug level in normal rhesus monkey white matter assessed as standard uptake value at 152.9 MBq, iv after 42.5 mins by microPET; conditions: in vivo
[35] = Drug level in normal rhesus monkey frontal cortex assessed as standard uptake value at 152.9 MBq, iv after 42.5 mins by microPET; conditions: in vivo; procedure, shortened: as §3

SMILES: CNc1ccc2nc(-c3ccc([18F])cc3)sc2c1
- SUV [1]: 3.757
- SUV [2]: 1.88
- SUV [3]: 2.784
- SUV [4]: 3.674
- SUV [5]: 3.647
- SUV [6]: 3.965
- SUV [7]: 4.284
- SUV [8]: 5.209

SMILES: CN(C)c1ccc2nc(-c3ccc([18F])cc3)sc2c1
- SUV [9]: 2.09
- SUV [10]: 2.16
- SUV [11]: 1.5
- SUV [12]: 1.78
- SUV [13]: 1.93
- SUV [14]: 2.33
- SUV [15]: 1.31
- SUV [16]: 1.98

SMILES: Nc1ccc2nc(-c3ccc([18F])cc3)sc2c1
- SUV [17]: 1.98
- SUV [18]: 4.76
- SUV [19]: 4.98
- SUV [20]: 2.52
- SUV [21]: 2.36
- SUV [22]: 4.18
- SUV [23]: 3.63
- SUV [24]: 0.4
- SUV [25]: 4.76
- SUV [26]: 6.13
- SUV [27]: 4.84
- SUV [28]: 4.38
- SUV [29]: 4.16

SMILES: [11CH3]Nc1ccc(-c2nc3ccc(O)cc3s2)cc1 [PITTSBURGH COMPOUND B]
- SUV [30]: 1.053
- SUV [31]: 0.053
- SUV [32]: 2.044
- SUV [33]: 1.143
- SUV [34]: 1.04
- SUV [35]: 0.84
